An excerpt weighted towards active compounds, which were near 3.8% of everything screened.
NPY-Y1 PAM-ag: NPY-Y1 receptor potentiators or agonists, primary screen, cell-based; 220,000 tested, 0.37% active; activation, % at 3.6 µM; NPY-Y1 expressing cells, potentiator/agonist activation; Neuropeptide Y receptor type 1 (Homo sapiens), P25929; in the data active = activation above about 33%, passing the limit was not always enough;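 also: cells stimulated with NPY at EC10 then isoproterenol at EC100; 0% = low agonist plus stimulus and 100% = saturating agonist plus stimulus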
Target sequence (P25929 whole entry, looked up): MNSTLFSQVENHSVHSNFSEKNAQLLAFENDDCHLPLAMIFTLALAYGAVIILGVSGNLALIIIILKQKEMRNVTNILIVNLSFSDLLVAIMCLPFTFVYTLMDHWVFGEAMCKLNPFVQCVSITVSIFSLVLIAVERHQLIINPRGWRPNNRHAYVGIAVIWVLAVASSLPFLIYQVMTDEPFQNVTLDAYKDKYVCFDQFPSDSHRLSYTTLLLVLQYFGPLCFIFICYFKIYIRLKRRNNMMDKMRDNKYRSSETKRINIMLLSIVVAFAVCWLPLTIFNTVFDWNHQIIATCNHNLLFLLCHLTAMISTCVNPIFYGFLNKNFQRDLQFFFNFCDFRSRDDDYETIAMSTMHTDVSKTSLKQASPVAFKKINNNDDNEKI
NPY-Y2 PAM-ag: NPY-Y2 potentiators or agonists, primary screen, cell-based. cells expressing NPY-Y2, potentiator/agonist read-out. activation, % at 3.6 µM. 220,000 tested, 0.45% active; in the data active = activation above about 27%;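 also: cells stimulated with NPY near EC25 plus isoproterenol at EC100; 0% = vehicle plus submaximal agonist and 100% = vehicle plus saturating agonist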
Insulin prom inh: inhibitors of insulin promoter-driven GFP, primary screen, imaging, TRM-6 cells, eGFP reporter, cell count; reporter expression induced with tamoxifen; inhibition, % at 2 µM; 130,000 tested, 0.9% active; AID 1273, 2008;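 active = inhibition above the mean plus 3 SD, with well images judged a real hit on visual review, cut at about 60% in these data, passing the limit was not always enough; inconclusive = inhibition over the cutoff but images rejected on review; inactive = inhibition not above the cutoff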
NPY Y2 blocker: NPY-Y2 receptor antagonists, primary screen, cell-based | inhibition, % at 2.7 µM | NPY-Y2 expressing cells, antagonist mode | AID 793, 2007 | 140,000 tested, 0.99% active; in the data active = inhibition above about 17%;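 also: 0% = vehicle with agonist challenge and 100% = reference antagonist with challenge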
NPY-Y1 antag: NPY-Y1 receptor antagonists, primary screen, cell-based. Neuropeptide Y receptor type 1 (Homo sapiens), P25929. HEK293-CNG Y1 cells, membrane potential fluorescence; NPY at EC95, then isoproterenol. inhibition, % at 3.6 µM. 200,000 tested, 1% active;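 active = inhibition above the campaign mean inhibition of all tested compounds plus 3 SD, cut at about 20% in these data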;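 also: 0% = DMSO wells given NPY plus isoproterenol and 100% = isoproterenol alone without NPY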
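Material: HEK293 cells co-expressing NPY Y1 receptor and cyclic-nucleotide gated channel. Timing: compound incubation 1 h at room temperature, readout 45 min post-stimulation. Signal: fluorescence, membrane potential probe.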
RAM network inh: inhibitors of the yeast RAM network, primary screen, dse1pr::URA3 reporter, 5-FOA selection | S. cerevisiae dse1pr::URA3 reporter, 5-FOA growth OD615, 2 d; analog-sensitive cbk1-as2 kinase mutant strain | inhibition, % at 50 µM | 190,000 tested, 1.8% active | AID 868, 2007;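 active = inhibition above a set limit, 3 SD over mean compound inhibition, cut at about 8.4% in these data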;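 also: 0% = DMSO-only wells with no growth and 100% = 10 µM 1-NA-PP1 full growth; inhibition rescues growth on 5-FOA so higher OD means more RAM inhibition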
Numbers without * were called inactive; ? = inconclusive; . = not tested or not shown.

SMILES	NPY-Y1 PAM-ag	NPY-Y2 PAM-ag	Insulin prom inh	NPY Y2 blocker	NPY-Y1 antag	RAM network inh
COc1cccc(OCCNc2cc(N3CCCCC3)ccc2[N+](=O)[O-])c1	-36	-3	.	5	6	10*
COc1ccccc1C(=O)Nc1ccc(C2=NNC(=O)CC2C)cc1 (centres undefined)	-77	-17	-17	72*	96*	3
CCCSC1=C(C#N)C2(CCCCC2)C(C#N)=C(N)N1	53*	32*	-43	.	-13	4
Cc1cc(NC(=O)Nc2ccc(Cl)c(Cl)c2)n(-c2ccccc2)n1	1	0	.	.	.	.
CC(C)Sc1oc(-c2ccco2)nc1S(=O)(=O)c1ccc(F)cc1	-13	-4	3	1	-4	1
O=[N+]([O-])c1ccc(N2CCC(=NOCc3ccc(Cl)cc3)CC2)cc1	25	-5	.	15	13	11*
COc1ccc(-c2noc(CSc3nnc(Cc4ccccc4)n3-c3ccc(Cl)cc3)n2)cc1	-7	-25	-31	8	9	10*
CC(C)(C)c1ccc(Oc2ccc(NC(=O)c3ccco3)cn2)cc1	54*	58*	.	.	.	.
N[C@@H](Cc1ccccc1)c1nnc(SCc2ccccc2Cl)o1	-12	9	52	5	1	0
CC1CCN(S(=O)(=O)c2ccc(NC(=O)N3c4ccccc4Sc4ccccc43)cc2)CC1	-1	5	.	4	1	4
COc1ccccc1NS(=O)(=O)c1cc([N+](=O)[O-])ccc1N/N=C/c1c(C)[nH]c2ccccc12	22	24	-260	-6	-10	11*
CC/C(=N/Nc1cccc(Cl)c1)c1cnnc(SC)n1	3	8	31	5	0	9.0*
Cc1ccc(C(=O)Nc2ccccc2C(=O)NCc2ccccc2)cc1	0	-10	.	8	2	8.6*
O=C(CCSc1nc(-c2ccc3c(c2)OCO3)cc(C(F)(F)F)n1)NCc1ccco1	4	-9	.	8	6	9.7*
CC(C)Cn1c(=O)c(C(=O)N/N=C/c2cccc(F)c2)c(O)c2ccccc21	-3	0	43	2	2	0
CCn1c2ccccc2c2cc(NC(=O)c3cccc(OC)c3OC)ccc21	-2	-13	.	2	7	4
COc1ccc(NC(=S)N2CCC(c3nc4ccccc4o3)CC2)c(OC)c1	0	-17	29	.	3	1
O=C(C1CCC1)N1CCc2cc(S(=O)(=O)NCc3ccco3)ccc21	-11	-21	82*	0	10	3
CCn1c(SCC(=O)OC)nnc1-c1c[nH]c2ccccc12	18	3	.	.	.	.
Cn1cnnc1SCC(=O)Nc1ccc(Cl)cn1	74*	71*	.	.	-12	3
Cn1ncc(Cl)c(Oc2ccc(C(C)(C)C)cc2)c1=O	-8	5	.	-1	3	1
COc1ccc2cc(C(=O)OC(C)C)sc(=O)c2c1OC	-37	-20	71*	2	3	2
c1nc(NC2CCCCCC2)c2[nH]cnc2n1	7	-10	70*	0	0	2
O=C(CSc1nc2cc(Cl)ccc2s1)NCc1ccc2c(c1)OCO2	0	7	15	16	3	10*
O=[N+]([O-])c1ccc(N/N=C/c2c[nH]c3ccccc23)c(S(=O)(=O)Nc2ccc(Cl)cc2)c1	2	3	-20	0	0	8
SMILES	NPY-Y1 PAM-ag	NPY-Y2 PAM-ag	Insulin prom inh	NPY Y2 blocker	NPY-Y1 antag	RAM network inh
Cc1cc(NC(=O)c2ccc3c(c2)OCO3)no1	-2	6	85*	3	-2	1
COc1cccc(/C=N/NC(N)=S)c1OCc1ccccc1Cl	8	-7	-25	5	10	8.8*
CC1(C)Cc2c(c(N3CCOCC3)nc3sc4c(NCc5ccco5)nnnc4c23)CS1	-25	-7	50	0	3	5
Cc1ccc(S(=O)(=O)c2c(N)n(CCN3CCOCC3)c3nc4ccccc4nc23)cc1C	3	10	-6	1	-1	11*
O=C(COc1ccc(Cl)cc1Cl)N1CCN(c2ccccn2)CC1	-9	2	.	.	3	0
N=c1n(CCN2CCCCC2)c2ccccc2n1CC(O)c1cccc(Br)c1 (centres undefined)	-39	-20	-7	32*	41*	1
COc1ccccc1-n1c2nc3ccccc3nc2c2c(=O)n(-c3cc(C)cc(C)c3)cnc21	-8	0	.	-2	-4	7
CC(C)CCNC(=O)c1cccc(S(=O)(=O)N2CCc3ccccc32)c1	-3	-9	26	4	4	1
CC1CC(C)CN(Cc2nc(N)nc(Nc3ccc4ccccc4c3)n2)C1 (centres undefined)	-31	-18	38	8	19	0
O=C(CCN1c2ccccc2Sc2ccccc21)Oc1ccccc1	3	9	31	0	8	8
Cc1[nH]c2ccccc2c1/C=N/Nc1ccc([N+](=O)[O-])cc1	65*	56*	.	-9	-15	5
CCOc1cc(C)c(S(=O)(=O)Nc2ccc(F)cc2)cc1C	11	3	-38	-2	-4	13*
CC(=O)c1ccc(NC(=O)c2ccc(CNc3c(N4CCOCC4)c(=O)c3=O)cc2)cc1	-18	-12	.	.	.	.
O=C(NCc1ccc(Cl)cc1)C1CCN(S(=O)(=O)c2cc([N+](=O)[O-])ccc2Cl)CC1	6	3	.	1	-4	3
O=C(CSc1nc(-c2ccco2)cc(C(F)(F)F)n1)Nc1ccc2c(c1)CCC2	1	2	7	3	4	8.5*
COc1cc(-c2cn(S(=O)(=O)c3cccc4nsnc34)nc2N)cc(OC)c1OC	-26	-9	33	18*	23*	0
O=C(NCc1cccnc1)c1ccc(NC(=O)c2ccco2)cc1	14	11	79*	0	-4	0
CC(NC(=O)C12CC3(C)CC(C)(CC(C)(C3)C1)C2)C(=O)O (centres undefined)	11	10	71*	.	-7	1
O=C(/C=C/c1cccc(OCc2ccccc2)c1)c1cccnc1	-25	-4	.	4	-1	8
CCOc1c(C)cc(-c2ncccc2O)cc1C	-1	-10	82*	0	3	2
CCCC1C2C(=O)N(c3cccc(C)c3)C(=O)C2ON1c1ccccc1 (centres undefined)	17	2	.	.	.	.
COc1ccc(-c2nc(N3CCC(C)CC3)[nH]c(=O)c2C#N)cc1	-11	-6	71*	6	0	6

Source: PubChem BioAssay
